Assay [1] concerns the target T1, Monoglyceride lipase (Mus musculus) (UniProt O35678).
T1 sequence (whole entry): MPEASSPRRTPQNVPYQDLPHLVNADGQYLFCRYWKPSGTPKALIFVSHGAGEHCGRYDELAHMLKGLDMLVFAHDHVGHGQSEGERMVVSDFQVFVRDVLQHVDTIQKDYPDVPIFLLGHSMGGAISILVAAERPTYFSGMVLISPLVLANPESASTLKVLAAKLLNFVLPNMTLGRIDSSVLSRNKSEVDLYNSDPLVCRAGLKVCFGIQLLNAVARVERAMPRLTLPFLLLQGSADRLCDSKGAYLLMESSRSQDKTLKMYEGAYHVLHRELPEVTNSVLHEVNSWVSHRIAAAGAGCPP
In words: Inhibition of MAGL in mouse whole brain membranes at 10 uM incubated for 1 hr by TAMRA-FP probe based competitive activity-based protein profiling assay. It counts as cell membranes. The following applies: Membrane. The method, boiled down: (§1)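 Competitive ABPP on mouse brain membranes (100 µg) treated 1 h with DMSO or inhibitor. TAMRA-FP labelling then ran 1 h at RT (final probe 2 µM). Reaction was quenched with gel loading buffer and proteins resolved by 10% SDS–PAGE for fluorescent band read-out. WWL70 located the ABHD6 band. Gels are representative of two experiments.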

The target in assay [2] is T2, Fatty-acid amide hydrolase 1 (Homo sapiens) (UniProt O00519).
T2 sequence (whole entry): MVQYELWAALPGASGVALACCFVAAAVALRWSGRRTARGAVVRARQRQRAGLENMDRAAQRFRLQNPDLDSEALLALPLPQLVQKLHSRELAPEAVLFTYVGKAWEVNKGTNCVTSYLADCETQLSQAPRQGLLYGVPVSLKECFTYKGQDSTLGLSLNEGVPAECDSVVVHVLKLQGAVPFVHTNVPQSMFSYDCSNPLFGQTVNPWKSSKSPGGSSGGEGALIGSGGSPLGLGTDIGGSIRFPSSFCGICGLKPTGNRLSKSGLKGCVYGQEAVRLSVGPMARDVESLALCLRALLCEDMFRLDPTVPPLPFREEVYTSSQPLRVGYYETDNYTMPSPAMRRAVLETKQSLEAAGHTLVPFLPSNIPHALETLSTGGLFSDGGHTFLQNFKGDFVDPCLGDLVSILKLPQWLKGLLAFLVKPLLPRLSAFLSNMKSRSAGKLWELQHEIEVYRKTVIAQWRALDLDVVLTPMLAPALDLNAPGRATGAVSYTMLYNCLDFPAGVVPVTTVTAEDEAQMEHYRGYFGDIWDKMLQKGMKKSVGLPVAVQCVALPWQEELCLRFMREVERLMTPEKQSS
In words: Inhibition of human FAAH expressed in COS7 cell membranes at 10 uM pre-incubated for 10 mins before [3H]-AEA substrate addition by liquid scintillation counting. To be noted: COS-7.

The target in assay [3] is T3, Monoacylglycerol lipase ABHD6 (Homo sapiens, UniProt Q9BV23).
T3 sequence (Q9BV23 whole entry): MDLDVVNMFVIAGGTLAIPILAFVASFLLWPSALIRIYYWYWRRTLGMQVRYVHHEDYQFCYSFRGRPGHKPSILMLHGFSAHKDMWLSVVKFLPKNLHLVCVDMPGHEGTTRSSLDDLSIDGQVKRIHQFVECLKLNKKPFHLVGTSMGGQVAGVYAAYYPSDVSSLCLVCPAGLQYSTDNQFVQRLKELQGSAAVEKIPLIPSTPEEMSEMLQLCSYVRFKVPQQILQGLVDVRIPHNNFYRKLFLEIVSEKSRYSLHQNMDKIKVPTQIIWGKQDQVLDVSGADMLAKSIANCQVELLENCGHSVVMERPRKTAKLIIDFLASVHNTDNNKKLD
In words: Inhibition of human ABHD6 expressed in HEK293 cells assessed as reduction in glycerol production from 1-AG hydrolysis pre-incubated for 30 mins before 1-AG substrate addition and measured 90 mins post substrate addition by fluorescence method. It counts as cell-based. The method, boiled down: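 hABHD6-HEK293 lysates pretreated 30 min with DMSO or inhibitor, then given 1-AG (12.5 µM final). Glycerol release was followed kinetically by fluorescence (emission 590 nm). Blanks without lysate were subtracted. IC50 was taken at the 90 min time point by nonlinear fitting of dose–response curves.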

Assay [4] concerns the target T4, Lysophosphatidylserine lipase ABHD12 (Mus musculus) (UniProt Q99LR1).
T4 sequence (whole entry): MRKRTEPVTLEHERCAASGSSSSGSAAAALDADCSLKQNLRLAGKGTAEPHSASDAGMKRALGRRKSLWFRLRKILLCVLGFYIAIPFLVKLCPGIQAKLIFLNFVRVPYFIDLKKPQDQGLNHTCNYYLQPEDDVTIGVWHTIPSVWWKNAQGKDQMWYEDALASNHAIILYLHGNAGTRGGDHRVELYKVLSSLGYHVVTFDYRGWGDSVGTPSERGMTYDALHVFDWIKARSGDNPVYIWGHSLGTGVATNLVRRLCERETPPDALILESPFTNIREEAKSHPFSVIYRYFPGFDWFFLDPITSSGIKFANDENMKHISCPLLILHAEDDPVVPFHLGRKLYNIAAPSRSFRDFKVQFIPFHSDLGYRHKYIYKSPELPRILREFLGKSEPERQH
In words: Inhibition of ABHD12 in mouse whole brain membranes at 10 uM incubated for 1 hr by TAMRA-FP probe based competitive activity-based protein profiling assay. To be noted: Membrane. It counts as cell membranes. The method, boiled down:
as §1

For assay [5], the target named is T5, Lysophosphatidylserine lipase ABHD12 (Homo sapiens) (UniProt Q8N2K0).
T5 sequence (whole entry): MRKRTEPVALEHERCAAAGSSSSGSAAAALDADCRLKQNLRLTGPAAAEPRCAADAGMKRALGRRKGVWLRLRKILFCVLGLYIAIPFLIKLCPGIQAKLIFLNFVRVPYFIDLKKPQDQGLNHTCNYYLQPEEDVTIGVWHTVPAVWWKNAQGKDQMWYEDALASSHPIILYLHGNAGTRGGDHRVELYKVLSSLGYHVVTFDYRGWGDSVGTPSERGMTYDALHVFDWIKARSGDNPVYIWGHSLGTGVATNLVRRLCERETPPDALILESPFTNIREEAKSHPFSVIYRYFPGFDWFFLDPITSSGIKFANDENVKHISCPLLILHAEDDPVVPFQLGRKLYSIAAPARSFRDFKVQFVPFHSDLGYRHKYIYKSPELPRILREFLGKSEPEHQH
In words: Inhibition of human ABHD12 expressed in HEK293 cells assessed as remaining enzyme activity at 1 uM pre-incubated for 10 mins before 2-AG substrate addition by HPLC method. It counts as cell-based.

Active and inactive are the calls of the source. The rule behind the calls is not given here.

In general, inhibition refers to the change of the read-out against control, counted positive when it falls. As a reminder, the IC50 is the concentration that gives 50% inhibition. Take `Nc1cccc(Cn2nc(Oc3ccccc3)oc2=O)c1`: the inhibition result in assay [1] and in assay [4] was “Active” each time. Also, in assay [2], the inhibition was found to be 25%. In addition, the IC50 in assay [3] came out at 73 nM. The inhibition result in assay [5] was “inactive”.

`COc1nn(Cc2cccc(N)c2)c(=O)o1`: the inhibition entry in assay [1], in assay [4] and in assay [5] was “inactive” throughout. The inhibition in assay [2] worked out at 18%. For the same compound, in assay [3], the IC50 amounted to 216 nM.
